{
  "source": "ChEMBL document CHEMBL1129357",
  "about": "“4-[4-[(2-Hydroxybenzoyl)amino]phenyl]butyric acid as a novel oral delivery agent for recombinant human growth hormone” (1996)",
  "data": [
    {"tested_on": "Rattus norvegicus", "experiment": "Ability to promote absorption of recombinant human growth hormone from the gastrointestinal tract in rats by using ELISA assay. (Compound dose 300 mg/kg, rhGH 6 mg/kg by OG administration)", "type": "functional", "details": "not given", "procedure,_shortened": "(§1)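 Male Sprague-Dawley rats, 225-250 g, in groups of six or seven, with free access to water for 24 h beforehand. Ketamine 44 mg/kg plus thorazine 1.5 mg/kg given just before dosing. Aqueous delivery agent, adjusted to pH 7.2-7.8, with rhGH, given by oral gavage or intracolonic instillation. Serum rhGH measured by ELISA; peak concentration in ng/mL reported as mean ± SD.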", "units": {"Peak rhGH": "ng/mL"}, "values": [
      {"smiles": "CC(C(=O)Nc1ccc(CCCC(=O)O)cc1)c1ccccc1", "note": "(configuration not stated)", "Peak rhGH": 2.3},
      {"smiles": "O=C(O)CCCc1ccc(NC(=O)c2ccccc2F)cc1", "Peak rhGH": 43.4},
      {"smiles": "O=C(O)CCCc1ccc(NC(=O)CCc2ccccc2)cc1", "Peak rhGH": 12.8},
      {"smiles": "O=C(O)CCCc1ccc(NC(=O)Cc2ccccc2)cc1", "Peak rhGH": 8.1},
      {"smiles": "O=C(O)CCCc1ccc(NC(=O)c2ccc(F)cc2)cc1", "Peak rhGH": 2.8},
      {"smiles": "O=C(O)Cc1ccc(NC(=O)CC2CCCCC2)cc1", "Peak rhGH": 15.7},
      {"smiles": "COc1ccc(C(=O)Nc2ccc(CCCC(=O)O)cc2)cc1", "Peak rhGH": 0},
      {"smiles": "O=C(O)CCCc1ccc(NC(=O)CCCc2ccccc2)cc1", "Peak rhGH": 17.9},
      {"smiles": "O=C(O)CCCc1ccc(NC(=O)Cc2ccccc2O)cc1", "Peak rhGH": 0},
      {"smiles": "O=C(O)CCCc1ccc(NC(=O)c2ccccc2O)cc1", "Peak rhGH": 49.7},
      {"smiles": "O=C(O)Cc1ccc(NC(=O)Cc2ccccc2)cc1", "Peak rhGH": 9},
      {"smiles": "O=C(O)c1ccc(NC(=O)c2ccc(F)cc2)cc1", "Peak rhGH": 1},
      {"smiles": "O=C(O)Cc1ccc(NC(=O)CCc2ccccc2)cc1", "Peak rhGH": 12.6},
      {"smiles": "CCC(C(=O)Nc1ccc(CCCC(=O)O)cc1)c1ccccc1", "note": "(configuration not stated)", "Peak rhGH": 5.9}
    ]},
    {"tested_on": "Rattus norvegicus", "experiment": "Ability to promote absorption of recombinant human growth hormone from the gastrointestinal tract in rats by using ELISA assay at a of dose 25 mg/kg, rhGH 1 mg/kg by IC administration", "type": "functional", "details": "not given", "procedure,_shortened": "as §1", "units": {"Peak rhGH": "ng/mL"}, "values": [
      {"smiles": "O=C(O)CCCc1ccc(NC(=O)c2ccccc2F)cc1", "Peak rhGH": 20.8},
      {"smiles": "O=C(O)CCCc1ccc(NC(=O)c2ccccc2)cc1", "Peak rhGH": 17.5},
      {"smiles": "O=C(O)CCCc1ccc(NC(=O)c2ccccc2Cl)cc1", "Peak rhGH": 52.2},
      {"smiles": "COc1ccccc1/C=C/C(=O)Nc1ccc(C(=O)O)cc1", "Peak rhGH": 30.4},
      {"smiles": "Cc1ccccc1C(=O)Nc1ccc(CCCC(=O)O)cc1", "Peak rhGH": 9.08},
      {"smiles": "Cc1ccccc1/C=C/C(=O)Nc1ccc(CCCC(=O)O)cc1", "Peak rhGH": 16.4},
      {"smiles": "O=C(O)CCCc1ccc(NC(=O)c2ccccc2O)cc1", "Peak rhGH": 64.7},
      {"smiles": "O=C(O)CCCc1ccc(NC(=O)c2cccc(C(F)(F)F)c2)cc1", "Peak rhGH": 17.6},
      {"smiles": "O=C(O)CCCc1ccc(NC(=O)c2cccc(Cl)c2)cc1", "Peak rhGH": 0}
    ]},
    {"tested_on": "Rattus norvegicus", "experiment": "Ability to promote absorption of recombinant human growth hormone (rhGH) from the gastrointestinal tract in rats by using ELISA assay. (Compound at a of dose 250 mg/kg, rhGH 6 mg/kg by OG administration)", "type": "functional", "details": "not given", "procedure,_shortened": "as §1", "units": {"Peak rhGH": "ng/mL"}, "values": [
      {"smiles": "O=C(O)CCCc1ccc(NS(=O)(=O)c2ccccc2)cc1", "Peak rhGH": 2.6}
    ]},
    {"tested_on": "Rattus norvegicus", "experiment": "Ability to promote absorption of recombinant human growth hormone from the gastrointestinal tract in rats by using ELISA assay. (Compound dose 25 mg/kg, rhGH 6 mg/kg by OG administration)", "type": "functional", "details": "in the assay text read “rhGH 1 mg/kg by IC administration” for “rhGH 6 mg/kg by OG administration”", "procedure,_shortened": "as §1", "units": {"Peak rhGH": "ng/mL"}, "values": [
      {"smiles": "COc1ccccc1/C=C/C(=O)Nc1ccc(CCCC(=O)O)cc1", "Peak rhGH": 32.9}
    ]},
    {"tested_on": "Rattus norvegicus", "experiment": "Ability to promote absorption of recombinant human growth hormone from the gastrointestinal tract in rats by using ELISA assay. (Compound dose 400 mg/kg, rhGH 6 mg/kg by OG administration)", "type": "functional", "details": "not given", "procedure,_shortened": "as §1", "units": {"Peak rhGH": "ng/mL"}, "values": [
      {"smiles": "O=C(O)CCCc1ccc(NC(=O)c2ccc(-c3ccccc3)c(-c3ccccc3)c2)cc1", "Peak rhGH": 28.2},
      {"smiles": "CC1CCC(C(=O)Nc2ccc(C(=O)O)cc2)CC1", "note": "(configuration not stated)", "Peak rhGH": 0},
      {"smiles": "O=C(O)CCCc1ccc(NC(=O)C2CCCCCC2)cc1", "Peak rhGH": 92.8},
      {"smiles": "CCC(C(=O)Nc1ccc(CCCC(=O)O)cc1)C1CCCCC1", "note": "(configuration not stated)", "Peak rhGH": 0.5},
      {"smiles": "CC1CCC(C(=O)Nc2ccc(CCCC(=O)O)cc2)CC1", "note": "(configuration not stated)", "Peak rhGH": 41.6},
      {"smiles": "O=C(O)/C=C/c1ccc(NC(=O)c2ccccc2)cc1", "Peak rhGH": 6.5},
      {"smiles": "O=C(O)CCCc1ccc(NC(=O)/C=C/c2ccccc2)cc1", "Peak rhGH": 49.7},
      {"smiles": "O=C(O)CCCc1ccc(NC(=O)/C=C/c2c(F)c(F)c(F)c(F)c2F)cc1", "Peak rhGH": 49.7}
    ]},
    {"tested_on": "Rattus norvegicus", "experiment": "Ability to promote absorption of recombinant human growth hormone from gastrointestinal tract in rats by using ELISA assay. (Compound dose 500 mg/kg, rhGH 6 mg/kg by OG administration)", "type": "functional", "details": "not given", "procedure,_shortened": "as §1", "units": {"Peak rhGH": "ng/mL"}, "values": [
      {"smiles": "O=C(O)CCCc1ccc(NC(=O)c2ccccc2)cc1", "Peak rhGH": 21.7}
    ]},
    {"tested_on": "Rattus norvegicus", "experiment": "Ability to promote absorption of recombinant human growth hormone from gastrointestinal tract in rats by using ELISA assay at a of dose 25 mg/kg, rhGH 1 mg/kg by IC administration", "type": "functional", "details": "not given", "procedure,_shortened": "as §1", "units": {"Peak rhGH": "ng/mL"}, "values": [
      {"smiles": "O=C(O)CCCc1ccc(NC(=O)c2ccccc2[N+](=O)[O-])cc1", "Peak rhGH": 14.9},
      {"smiles": "O=C(O)CCCc1ccc(NC(=O)/C=C/c2ccccc2F)cc1", "Peak rhGH": 7.7},
      {"smiles": "COc1ccccc1/C=C/C(=O)Nc1ccc(CCC(=O)O)cc1", "Peak rhGH": 61.7},
      {"smiles": "O=C(O)c1ccc(NC(=O)c2ccccc2O)cc1", "Peak rhGH": 0},
      {"smiles": "O=C(O)CCCc1ccc(NC(=O)CCCCc2ccccc2)cc1", "Peak rhGH": 8.4},
      {"smiles": "O=C(O)CCc1ccc(NC(=O)c2ccccc2O)cc1", "Peak rhGH": 37.2},
      {"smiles": "O=C(O)CCCc1ccc(NC(=O)c2ccccc2OC(F)(F)F)cc1", "Peak rhGH": 56.8},
      {"smiles": "O=C(O)CCc1ccc(NC(=O)c2ccccc2[N+](=O)[O-])cc1", "Peak rhGH": 17.6},
      {"smiles": "O=C(O)CCCc1ccc(NC(=O)CCCC2CCCCC2)cc1", "Peak rhGH": 26},
      {"smiles": "O=C(O)c1ccc(NS(=O)(=O)c2ccccc2)cc1", "Peak rhGH": 0},
      {"smiles": "COc1ccc(/C=C/C(=O)Nc2ccc(CCC(=O)O)cc2)cc1", "Peak rhGH": 5},
      {"smiles": "O=C(O)CCCc1ccc(NC(=O)c2ccccc2C(=O)O)cc1", "Peak rhGH": 22.3},
      {"smiles": "O=C(O)CCCc1ccc(NC(=O)c2ccc3c(c2)OCO3)cc1", "Peak rhGH": 0},
      {"smiles": "Cc1cccc(C)c1C(=O)Nc1ccc(CCCC(=O)O)cc1", "Peak rhGH": 7.7},
      {"smiles": "O=C(O)CCCc1ccc(NC(=O)c2c(O)cccc2O)cc1", "Peak rhGH": 20.9},
      {"smiles": "O=C(O)CCCc1ccc(NC(=O)CCC(=O)c2ccccc2)cc1", "Peak rhGH": 0.6},
      {"smiles": "COc1ccccc1C(=O)Nc1ccc(CCCC(=O)O)cc1", "Peak rhGH": 17.8},
      {"smiles": "O=C(O)CCCc1ccc(NC(=O)C(O)C(O)c2ccccc2)cc1", "note": "(configuration not stated)", "Peak rhGH": 2.5},
      {"smiles": "O=C(O)Cc1ccc(NC(=O)c2ccccc2O)cc1", "Peak rhGH": 5.6},
      {"smiles": "O=C(O)CCCc1ccc(NC(=O)Cc2ccccc2F)cc1", "Peak rhGH": 7.3},
      {"smiles": "CN(C)c1cccc(C(=O)Nc2ccc(CCCC(=O)O)cc2)c1", "Peak rhGH": 50.7},
      {"smiles": "O=C(O)c1ccc(NC(=O)c2ccc(F)cc2)cc1", "Peak rhGH": 2.2},
      {"smiles": "O=C(O)CCCc1ccc(NC(=O)c2cccc([N+](=O)[O-])c2)cc1", "Peak rhGH": 33.5},
      {"smiles": "COc1cccc(O)c1C(=O)Nc1ccc(CCC(=O)O)cc1", "Peak rhGH": 9.3},
      {"smiles": "O=C(O)CCCc1ccc(NC(=O)CCOc2ccccc2)cc1", "Peak rhGH": 44.1},
      {"smiles": "O=C(O)CCCc1ccc(NCc2ccccc2O)cc1", "Peak rhGH": 32.5}
    ]},
    {"tested_on": "Rattus norvegicus", "experiment": "Ability to promote absorption of recombinant human growth hormone from the gastrointestinal tract in rats by using ELISA assay. (Compound dose 500 mg/kg, rhGH 6 mg/kg by OG administration)", "type": "functional", "details": "not given", "procedure,_shortened": "as §1", "units": {"Peak rhGH": "ng/mL"}, "values": [
      {"smiles": "O=C(O)CCCc1ccc(NS(=O)(=O)c2ccccc2)cc1", "Peak rhGH": 28},
      {"smiles": "O=C(O)CCCc1ccc(NC(=O)c2cccc(-c3ccccc3)c2-c2ccccc2)cc1", "Peak rhGH": 5.9},
      {"smiles": "O=C(O)CCCc1ccc(NC(=O)c2ccc(-c3ccccc3)cc2)cc1", "Peak rhGH": 39.9},
      {"smiles": "O=C(CCCC1CCCCC1)Nc1ccc(C(=O)O)cc1", "Peak rhGH": 29.3},
      {"smiles": "O=C(O)Cc1ccc(NS(=O)(=O)c2ccccc2)cc1", "Peak rhGH": 0},
      {"smiles": "O=C(Cc1ccccc1)Nc1ccc(C(=O)O)cc1", "Peak rhGH": 0},
      {"smiles": "O=C(CCCc1ccccc1)Nc1ccc(C(=O)O)cc1", "Peak rhGH": 11.9},
      {"smiles": "O=C(CC1CCCCC1)Nc1ccc(C(=O)O)cc1", "Peak rhGH": 0},
      {"smiles": "O=C(O)c1ccc(NS(=O)(=O)c2ccccc2)cc1", "Peak rhGH": 13.7},
      {"smiles": "O=C(CCc1ccccc1)Nc1ccc(C(=O)O)cc1", "Peak rhGH": 3.3},
      {"smiles": "O=C(O)CCCc1ccc(NC(=O)C2CCCCC2)cc1", "Peak rhGH": 63.8},
      {"smiles": "O=C(O)CCCc1ccc(NC(=O)CC2CCCCC2)cc1", "Peak rhGH": 24.2}
    ]},
    {"tested_on": "Rattus norvegicus", "experiment": "Ability to promote absorption of recombinant human growth hormone from the gastrointestinal tract in rats by using ELISA assay. (Compound dose 200 mg/kg, rhGH 6 mg/kg by OG administration)", "type": "functional", "details": "not given", "procedure,_shortened": "as §1", "units": {"Peak rhGH": "ng/mL"}, "values": [
      {"smiles": "O=C(O)CCCc1ccc(NCc2ccccc2)cc1", "Peak rhGH": 20.4},
      {"smiles": "O=C(O)CCCc1ccc(NC(=O)c2ccc(O)cc2O)cc1", "Peak rhGH": 16.9},
      {"smiles": "O=C(O)CCCc1ccc(NC(=O)C2CCCCC2C(=O)O)cc1", "note": "(configuration not stated)", "Peak rhGH": 0},
      {"smiles": "CC(C)Cc1ccc(CC(=O)Nc2ccc(CCCC(=O)O)cc2)cc1", "Peak rhGH": 7.8}
    ]},
    {"tested_on": "Rattus norvegicus", "experiment": "Ability to promote absorption of recombinant human growth hormone (rhGH) from the gastrointestinal tract in rats by using ELISA assay. (Compound dose 300 mg/kg, rhGH 6 mg/kg by OG administration)", "type": "functional", "details": "not given", "procedure,_shortened": "as §1", "units": {"Peak rhGH": "ng/mL"}, "values": [
      {"smiles": "O=C(O)CCCc1ccc(NC(=O)c2ccccc2)cc1", "Peak rhGH": 5.4}
    ]}
  ]
}
